UBC13 polyUb = human UBC13 polyubiquitination inhibition | UBC13 polyubiquitin chain formation, TR-FRET | inhibition, % at 20 µM | 0.47% of 330,000 active; in the data active = inhibition above about 45%, passing the limit was not always enough; inconclusive = no clear call, values can overlap the other calls
SR-BI uptake up = enhances SR-BI lipid uptake from DiI-HDL; CHO ldlA[mSR-BI] cells, DiI-HDL uptake fluorescence, 3 h; 100 = double the neutral-control signal; activation, % at 12.5 µM; 0.096% of 320,000 active; AID 504775;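 active = mean replicate activation of at least 60% and every replicate at or above 60%; inconclusive = mean or all-replicate condition met, but not both; inactive = mean below 60% and not all replicates reaching 60%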
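Test system: SR-BI-overexpressing, LDLR-lacking CHO cells. Measured by: DiI fluorescence, bottom read. Medium: Ham's F12 with 0.5% BSA, HEPES 25 mM, pH 7.4. Timing: 3 h uptake period with compound, 37 °C.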
Neddyl block = blocks human cullin neddylation | TR-FRET cullin neddylation, biochemical | inhibition, % at 25 µM | 0.58% of 360,000 active | P61081+Q13564; in the data active = inhibition above about 36%
Target sequence (P61081 whole entry, looked up): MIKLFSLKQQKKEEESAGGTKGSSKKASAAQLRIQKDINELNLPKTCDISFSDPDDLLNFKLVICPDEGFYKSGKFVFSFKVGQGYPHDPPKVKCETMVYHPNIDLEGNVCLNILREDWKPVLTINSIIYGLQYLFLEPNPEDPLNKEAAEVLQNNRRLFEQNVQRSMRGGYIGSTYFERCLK
Target sequence (Q13564 whole entry, looked up): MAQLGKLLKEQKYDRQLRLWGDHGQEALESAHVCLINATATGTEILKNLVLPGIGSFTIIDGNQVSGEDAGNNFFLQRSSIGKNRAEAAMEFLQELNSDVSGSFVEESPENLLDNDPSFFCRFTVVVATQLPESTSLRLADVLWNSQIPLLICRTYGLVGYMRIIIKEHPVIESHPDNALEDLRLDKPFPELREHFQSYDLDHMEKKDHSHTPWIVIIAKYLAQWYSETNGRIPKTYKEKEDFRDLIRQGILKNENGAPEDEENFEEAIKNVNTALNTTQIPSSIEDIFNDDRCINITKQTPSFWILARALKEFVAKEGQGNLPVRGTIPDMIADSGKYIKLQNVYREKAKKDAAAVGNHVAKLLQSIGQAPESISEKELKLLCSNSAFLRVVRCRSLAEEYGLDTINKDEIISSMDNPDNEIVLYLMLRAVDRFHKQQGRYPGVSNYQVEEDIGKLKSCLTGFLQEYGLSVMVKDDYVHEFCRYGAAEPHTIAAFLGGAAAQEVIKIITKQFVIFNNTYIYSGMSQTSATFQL
SR-BI HDL uptake = mouse SR-BI HDL lipid transfer inhibition. inhibition, % at 12.5 µM. 0.96% of 320,000 active. Q61009. AID 488896. ldlA[mSR-BI] CHO cells, DiI-HDL uptake fluorescence, 3 h;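 active = mean replicate inhibition of at least 70% and a set share of replicates each scoring 70 or more; inconclusive = meets just one of the two criteria; inactive = fails both criteria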
DiI quencher = counter-screen for SR-BI lipid transfer inhibitors: DiI fluorescence quenchers | shares compounds with SR-BI HDL uptake | cell-free DiI-HDL fluorescence quenching, 30 min | AC50, µM (doses to about 35 µM) | 20% of 470 active | AID 540326;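 active = quenching, a falling signal, with AC50 below a set limit tied to the top valid dose, actives reach about 32 µM in these data; inconclusive = no clear call, values can overlap the other calls; inactive = rising signal, and the rest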
Numbers stand for hits; 0 = inactive; ? = inconclusive; - = not tested or not shown. The list is not random: actives were taken first. Their share in the collection is about 1.9%.

SMILES	UBC13 polyUb	SR-BI uptake up	Neddyl block	SR-BI HDL uptake	DiI quencher
COc1ccc(CNc2ncc(-c3cccc([N+](=O)[O-])c3)n2C)c(OC)c1OC	?	-	0	-	-
CC1CCc2nc(NC(=O)c3cc(C(C)(C)C)nn3C)sc2C1 (stereo not given)	0	-	0	-	-
COc1ccc(Br)cc1C1=CC(=O)C[C@H](c2ccc(F)cc2)C1	-	-	0	-	-
CN(C(=O)COC(=O)c1c2c(nc3ccccc13)/C(=C/c1cccc([N+](=O)[O-])c1)CCC2)C1CCS(=O)(=O)C1 (stereo not given)	0	0	0	0	0
CN(C(=O)COC(=O)c1c[nH]c(=O)[nH]c1=O)C1CCCCC1	0	0	0	79	0
COc1ccc2sc(-c3ccc(N(C)C)cc3)c(C#Cc3cncn3C)c2c1	0	0	-	77	2.2µM
Cc1ccc2c(c1)C(=O)C(=O)N2CC(=O)Nc1ccc(N2CCOCC2)cc1	0	0	0	0	0
COc1ccc2nc(/N=C(\N)NC(=O)C(C)(C)C)nc(C)c2c1	0	0	-	0	-
Cc1cc(C)c(OCC(=O)Nc2ccccn2)c([N+](=O)[O-])c1	0	0	0	0	-
CC1CC(C)CN(C(=O)C2CCN(C(=O)Nc3ccccc3)CC2)C1 (stereo not given)	0	0	0	0	-
CC(=O)Nc1nc(-c2ccccc2)nc(-c2ccccc2OC(C)=O)n1	0	0	0	?	0
C#CCOCCOCCOCCNc1nc(N2CCN(C(=O)CCCCCCCCCCNC(=O)Cn3cc(C[C@@H](C)O)nn3)CC2)nc(N2CCN(C(=O)CCCCCCCCCCNC(=O)[C@H](CCCCN)n3cc(CCCC(=O)O)nn3)CC2)n1	0	0	0	0	-
C=CCOc1c(CNc2cccc(C(=O)O)c2)cccc1OC	0	0	-	0	-
Oc1ccc(/C=N/Nc2ccnc3cc(Cl)ccc23)c(O)c1O	0	0	0	0	-
CCCc1nc2ccc(Cl)cn2c1Cc1ccc(C)cc1	-	-	0	-	-
CCOC(=O)C(=N/O)/C(C)=N/NC(C)=O	0	0	0	0	-
Cc1c(C(=O)Nc2cccc(Cl)c2)c2ccccn2c1CCc1ccncc1	-	0	-	94	25µM
COc1cc(NC(=O)c2cc(-c3ccccc3Cl)on2)cc(OC)c1OC	0	0	0	83	0
O=C(NNc1c(F)c(F)cc(F)c1F)C1CCN(S(=O)(=O)c2ccccc2F)CC1	0	0	0	79	0
CC1Cc2ccccc2N1CC(=O)Nc1ccc(N2CCOCC2)cc1 (stereo not given)	0	0	0	83	0
COc1nccnc1NS(=O)(=O)c1ccc(N)cc1	0	0	0	0	-
COc1ccc([C@H]2C[C@H](n3cc(COC(=O)c4ccccc4)nn3)[C@@H](O)CN2CC2CCCCC2)cc1	-	-	0	-	-
OCCN1CCN(c2ncnc3c2ncn3[C@H]2CN(Cc3ccc4c(c3)OCO4)C[C@@H](CO)O2)CC1	-	-	0	-	-
O=C1c2cccc3c([N+](=O)[O-])ccc(c23)C(=O)N1c1ccccn1	0	0	0	0	-
Cc1c(C(=O)Nc2ccc(Cl)cc2)c2ccccn2c1CCc1ccncc1	0	0	0	97	32µM
SMILES	UBC13 polyUb	SR-BI uptake up	Neddyl block	SR-BI HDL uptake	DiI quencher
O=C(NCc1ccccn1)C1CCN(S(=O)(=O)c2ccccc2F)CC1	0	0	0	0	-
CC(C)(C)N(Cc1ccccc1)C(=O)COC(=O)CN1C(=O)NC2(CCCC2)C1=O	0	0	0	76	0
CCOC(=O)C1=C(COC(=O)COc2ccc(C#N)cc2)NC(=O)NC1C (stereo not given)	0	0	0	0	-
COc1ccc2sc(-c3ccc(N(C)C)cc3)c(C#CC(C)(C)O)c2c1	0	0	-	103	2.9µM
COCCNC(=O)C1(C)CCN(Cc2ccc(C(C)C)cc2)C1 (stereo not given)	-	-	0	-	-
CCc1cc2c(=O)c(-c3ccc4c(c3)OCCO4)coc2cc1OS(C)(=O)=O	0	0	0	75	0
O=C(c1ccc([N+](=O)[O-])cc1)N1CCOC12CCN(c1ncc(C(F)(F)F)cc1Cl)CC2	0	0	0	0	0
CCOC(=O)C1(C)CCCN(C(=O)c2ccc(C#N)cc2)C1 (stereo not given)	-	-	0	-	-
COc1ccc(N2C(=O)C3C(C2=O)C3(c2ccccc2)c2ccccc2)cc1 (stereo not given)	0	0	0	0	0
Cc1c(NC(=O)Nc2cccc(Cl)c2Cl)c(=O)n(-c2ccccc2)n1C	0	0	0	0	-
COC(=O)[C@@]1(Cc2ccc(F)cc2)[C@H]2c3cc(C(=O)N4CCCC4)n(CCCNc4ncc(C(F)(F)F)cc4Cl)c3C[C@H]2CN1C(=O)c1ccccc1	0	0	0	0	0
